High-throughput results (PubChem BioAssay)
PRMT1 FP inh – PRMT1 methyltransferase inhibitors, primary screen, biochemical, fluorescence polarization. Protein arginine N-methyltransferase 1 (Homo sapiens), Q99873. inhibition, % at 2.79 µM. recombinant PRMT1, activity-based probe fluorescence polarization. actives 1.3% (n = 370,000);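 active = inhibition above about 21% made by adding two undisclosed values, limit read from the data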
Target sequence (Q99873 whole entry, looked up): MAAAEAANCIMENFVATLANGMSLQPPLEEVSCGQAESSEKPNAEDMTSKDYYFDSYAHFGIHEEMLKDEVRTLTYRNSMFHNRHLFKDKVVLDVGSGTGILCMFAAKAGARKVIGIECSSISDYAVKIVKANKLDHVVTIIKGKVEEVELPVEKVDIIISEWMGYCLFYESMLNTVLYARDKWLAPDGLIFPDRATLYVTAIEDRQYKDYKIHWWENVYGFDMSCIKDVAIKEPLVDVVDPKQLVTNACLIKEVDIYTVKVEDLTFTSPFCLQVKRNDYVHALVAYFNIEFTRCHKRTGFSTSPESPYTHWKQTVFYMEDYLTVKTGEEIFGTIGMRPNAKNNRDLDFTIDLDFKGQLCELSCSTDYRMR
ABHD4 inh – ABHD4 inhibitors, primary screen, biochemical, fluorescence polarization, mouse; (Lyso)-N-acylphosphatidylethanolamine lipase (Mus musculus), Q8VD66; purified mABHD4, FP-Rh probe fluorescence polarization; inhibition, % at 8.92 µM; actives 0.54% (n = 370,000); AID 720543, 2013;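 active = inhibition exceeding the mean over every tested compound plus 3 SD, cut at about 30% in these data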
Target sequence (Q8VD66 whole entry, looked up): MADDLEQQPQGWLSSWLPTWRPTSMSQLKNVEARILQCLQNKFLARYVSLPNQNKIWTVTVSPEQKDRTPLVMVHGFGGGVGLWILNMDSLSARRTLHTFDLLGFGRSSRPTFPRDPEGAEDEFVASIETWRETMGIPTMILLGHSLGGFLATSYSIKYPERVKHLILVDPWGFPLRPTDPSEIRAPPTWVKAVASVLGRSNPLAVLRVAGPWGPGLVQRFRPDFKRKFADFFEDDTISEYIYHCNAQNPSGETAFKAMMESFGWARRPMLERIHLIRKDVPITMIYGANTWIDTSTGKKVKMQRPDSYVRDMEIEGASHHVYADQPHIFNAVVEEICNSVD
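Test system: mouse ABHD4 enzyme, wild type. Reagent: FP-Rh fluorescent activity-based probe, added after compound pre-incubation. Timing: pre-incubation 45 min, probe exposure 60 min, at 25 °C. Technique: FP readout, ex 525 nm / em 598 nm. Benchmarks: high control S159A mutant with DMSO, low control median of compound wells.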
rCAG RNA binder – binders of r(CAG) RNA repeats, primary screen, biochemical, fluorescence; inhibition, % at 3 µM; actives 1.3% (n = 370,000); r(CAG) RNA repeat, TO-PRO-1 dye displacement fluorescence; AID 651821, 2012;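 active = inhibition above the plate cutoff, the mean of all test compounds on that plate plus 3 SD, cut at about 35% in these data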;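 also: higher means more dye released from RNA so lower well fluorescence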
SIAE inh – human SIAE inhibitors, primary screen, biochemical, fluorescence polarization, FP-Rh probe, 1536-well HTS | SIAE FP-Rh probe binding | inhibition, % at 9.66 µM | actives 0.69% (n = 370,000);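 active = inhibition above a cutoff: mean of compounds within the control limits plus 3 SD of those, cut at about 17% in these data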
TCR CD3 inh – inhibitors of human TCR-CD3 interaction, primary screen, biochemical, fluorescence, TAMRA-labeled TCR probe; inhibition, % at 9.4 µM; actives 0.37% (n = 360,000);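 also: recombinant mutant TCR 2C K166C tagged with TAMRA read by polarization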
HTRA1 inhibitor – HTRA1 serine protease inhibitors, primary screen, biochemical, fluorescence polarization, HTS; Q92743; recombinant HTRA1, FP-rhodamine activity-based probe; inhibition, % at 5.96 µM; actives 0.5% (n = 340,000); AID 504803, 2011; in the data active = inhibition above about 36%
BSA probe FL – compounds interfering with TAMRA-BSA probe, counter-screen for TCR-CD3 interaction inhibitor project, biochemical, fluorescence, TAMRA-labeled BSA. shares compounds with TCR CD3 inh. TAMRA-labeled BSA probe fluorescence counterscreen. inhibition, % at 9.4 µM. actives 10% (n = 1,200); in the data active = inhibition above about 23%
TCR-CD3 conf – TCR-CD3 interaction inhibitors, retest, confirmation, biochemical, fluorescence, TAMRA-labeled TCR probe; inhibition, % at 9.4 µM; TAMRA-labeled TCR probe fluorescence binding assay; actives 48% (n = 1,200); shares compounds with TCR CD3 inh
rCAG bind conf – small molecules binding CAG repeat RNA – biochemical, fluorescence, confirmation. shares compounds with rCAG RNA binder. actives 70% (n = 4,300). AID 652065, 2013. r(CAG) RNA repeat, TO-PRO-1 dye displacement fluorescence. inhibition, % at 3 µM;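 active = inhibition above a per-plate cutoff, the mean inhibition of sample wells plus 3 SD, cut at about 35% in these data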;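 also: loss of TO-PRO-1 fluorescence as compound displaces dye from 1x1 AA loop RNA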
dCAG dye counter – displacement of TO-PRO-1 from CAG DNA duplex, counter-screen for rCAG RNA repeat binder project, biochemical, fluorescence, TO-PRO-1 dye, d(CAG) DNA oligo | shares compounds with rCAG RNA binder | d(CAG) DNA oligo TO-PRO-1 dye displacement | inhibition, % at 3 µM | actives 94% (n = 4,300) | AID 652068, 2013;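 active = inhibition above its plate's cutoff, the mean test-well inhibition plus 3 SD, cut at about 4.8% in these data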;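 also: hits displace the dye from DNA and so lower well fluorescence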
PRMT1 confirm – PRMT1 methyltransferase inhibitors, confirmation, biochemical, fluorescence polarization, triplicate | shares compounds with PRMT1 FP inh | recombinant His-PRMT1, activity-based probe fluorescence polarization | inhibition, % at 2.79 µM | actives 42% (n = 3,300) | AID 687036, 2013;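 active = mean inhibition across replicates above the hit cutoff derived for the earlier primary screen, cut at about 22% in these data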
mABHD4 conf – ABHD4 inhibitors, retest, confirmation, biochemical, fluorescence polarization, mouse. shares compounds with ABHD4 inh. purified mABHD4, FP-Rh probe fluorescence polarization. inhibition, % at 8.92 µM. actives 55% (n = 1,800). AID 720658, 2013;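 active = mean inhibition across replicates above the hit cutoff set in the primary screen, cut at about 30% in these data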
SIAE confirm – human SIAE inhibitors, retest, confirmation, biochemical, fluorescence polarization, FP-Rh probe, triplicate. shares compounds with SIAE inh. SIAE FP-Rh activity-based probe. inhibition, % at 9.66 µM. actives 13% (n = 2,300). AID 1117263, 2014;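 active = mean inhibition of the replicates above the hit cutoff set in the primary screen, cut at about 17% in these data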;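 also: inhibitors lower polarization as more probe stays unbound to SIAE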
Large screens that a line does not name were inactive (follow-up assays come after a bar, where shown). Hits are enriched below; roughly 3.5% of the tested compounds scored in any of these assays. Rule as the data show it, unless noted: active = inhibition above about 19%; inactive = the rest.

COc1ccc(S[C@]2(C(=O)N3CCCC3)CC(=O)N(c3ccccc3OC)[C@@H]2c2ccc(OC)cc2)cc1	none (no result: TCR CD3 inh, HTRA1 inhibitor)
CCN=C1NN=C(c2ccc(C)cc2)CS1	none
COc1cc(C=NNC(=O)Cn2nc(C)cc2C)ccc1OC(=O)C1CC1	SIAE inh 20, TCR CD3 inh 30 | BSA probe FL inactive | TCR-CD3 conf inactive | SIAE confirm inactive
COC(=O)[C@]12C[C@H](CC(=O)N3CCCC3)C(=O)N(Cc3ccc(Cl)cc3Cl)C1=C[C@H](C(C)(C)C)O[C@@H]2C	none (no result: TCR CD3 inh, HTRA1 inhibitor)
COc1ccccc1C(=O)NNC(=O)c1ccc2ccccc2c1O	SIAE inh 20, TCR CD3 inh 32 | BSA probe FL inactive | TCR-CD3 conf 38 | SIAE confirm inactive
CCO/C(C)=N/Oc1cccc(N(C)C)c1	ABHD4 inh 43, SIAE inh 23, TCR CD3 inh 26 (no result: HTRA1 inhibitor) | BSA probe FL inactive | TCR-CD3 conf inactive | SIAE confirm inactive
O=S(=O)(NCC(c1ccccc1)N1CCC(O)CC1)c1ccc(Cl)cc1 (stereo not drawn)	none
CCC(CNc1cc(OC)cc2cccnc12)NC1CCCCC1 (stereo not drawn)	PRMT1 FP inh 32, ABHD4 inh 89, SIAE inh 48, TCR CD3 inh 126 | BSA probe FL inactive | TCR-CD3 conf inactive | mABHD4 conf inactive | SIAE confirm inactive
CC(=O)c1c(C)[nH]c(C(=O)OCC(=O)NCc2ccc(Cl)cc2)c1C	PRMT1 FP inh 168, SIAE inh 24, TCR CD3 inh 23 | BSA probe FL inactive | TCR-CD3 conf inactive | PRMT1 confirm inactive | SIAE confirm inactive
Cn1c(=O)c2c(-c3ccccc3)n(-c3ccc(N)cc3)cc2n(C)c1=O	ABHD4 inh 58, SIAE inh 22, TCR CD3 inh 29 (no result: HTRA1 inhibitor) | BSA probe FL inactive | TCR-CD3 conf inactive | mABHD4 conf inactive | SIAE confirm inactive
CCCCCCc1c(O)c2ccccc2[nH]c1=O	none
O=C(N/N=C/c1ccc(Cl)cc1Cl)c1cccc(N2CCCC2=O)c1	none
COc1cc(/C=N/Nc2cccc(C)c2)ccc1OC(=O)c1cccs1	none
Cc1ccc(-n2c(SCC(=O)Nc3ccc4c5c(cccc35)CC4)nc(O)cc2=O)cc1	none
C/C(C=NNC(=O)CSc1nc2ccccc2n1C)=C\c1ccccc1	none (no result: TCR CD3 inh, HTRA1 inhibitor)
COc1ccc(-c2cccc(NS(=O)(=O)c3ccccc3[N+](=O)[O-])c2)nn1	none
O=C(COC(=O)c1cc(-c2cccc3ccccc23)nc2ccccc12)NC1CCS(=O)(=O)C1 (stereo not drawn)	PRMT1 FP inh 25, ABHD4 inh 38, SIAE inh 25, TCR CD3 inh 30 | BSA probe FL 54 | TCR-CD3 conf 38 | mABHD4 conf inactive | SIAE confirm inactive
C#CCN1c2ccccc2Sc2cccnc21	PRMT1 FP inh 63, TCR CD3 inh 47 | BSA probe FL inactive | TCR-CD3 conf inactive | PRMT1 confirm inactive
COC(=O)C1CN(Cc2cn(Cc3ccccc3)nn2)CCS(=O)(=O)N1Cc1ccc(OC)cc1 (stereo not drawn)	none (no result: TCR CD3 inh, HTRA1 inhibitor)
O=C1CCCC/C1=C\Nc1ccc(O)cc1	PRMT1 FP inh 26, ABHD4 inh 54, SIAE inh 22, TCR CD3 inh 42 | BSA probe FL inactive | TCR-CD3 conf inactive | mABHD4 conf inactive | SIAE confirm inactive
CCOC(=O)C1=C(O)/C(=C\c2ccc(CNC(=O)C(=O)Nc3ccccc3)o2)N=C1C	PRMT1 FP inh 34.1, rCAG RNA binder 46.4 | rCAG bind conf 39.4 | dCAG dye counter 19.1 | PRMT1 confirm 22.7
O=C(Cc1ccccc1)NNC(=S)NC(=O)c1cccnc1	SIAE inh 17, TCR CD3 inh 27 (no result: HTRA1 inhibitor) | BSA probe FL inactive | TCR-CD3 conf 21 | SIAE confirm inactive
CC(CN1c2ccccc2Sc2ccccc21)N(C)C (stereo not drawn)	none
O=C(NC(Cc1ccccc1)C(=O)O)/C(=C\c1ccco1)NC(=O)c1ccc(Br)cc1 (stereo not drawn)	PRMT1 FP inh 35.4, rCAG RNA binder 36.8 | rCAG bind conf inactive | dCAG dye counter 8.2 | PRMT1 confirm inactive
O=C1NC(=O)C(c2ccccc2[N+](=O)[O-])=C1Nc1ccc(O)c(Cl)c1	ABHD4 inh 43, SIAE inh 19, TCR CD3 inh 20 | BSA probe FL inactive | TCR-CD3 conf inactive | mABHD4 conf inactive | SIAE confirm inactive
COc1cc(NC(=O)CSc2nnc(-c3cc(C)on3)o2)cc(OC)c1	none
